The values that follow come from ChEMBL document CHEMBL1134680, “Iridals are a novel class of ligands for phorbol ester receptors with modest selectivity for the RasGRP receptor subfamily” (J Med Chem, 2001).

The test system of experiment [1] is Panel NCI-60 (60 carcinoma cell lines). As to the kind of experiment: Inhibition of cell growth in NCI panel of 60 human carcinoma lines. In kind it is functional.
Experiment [2] deals with T1, Ras guanyl-releasing protein 3 (Homo sapiens, UniProt Q8IV61).
T1 sequence (Q8IV61 whole entry): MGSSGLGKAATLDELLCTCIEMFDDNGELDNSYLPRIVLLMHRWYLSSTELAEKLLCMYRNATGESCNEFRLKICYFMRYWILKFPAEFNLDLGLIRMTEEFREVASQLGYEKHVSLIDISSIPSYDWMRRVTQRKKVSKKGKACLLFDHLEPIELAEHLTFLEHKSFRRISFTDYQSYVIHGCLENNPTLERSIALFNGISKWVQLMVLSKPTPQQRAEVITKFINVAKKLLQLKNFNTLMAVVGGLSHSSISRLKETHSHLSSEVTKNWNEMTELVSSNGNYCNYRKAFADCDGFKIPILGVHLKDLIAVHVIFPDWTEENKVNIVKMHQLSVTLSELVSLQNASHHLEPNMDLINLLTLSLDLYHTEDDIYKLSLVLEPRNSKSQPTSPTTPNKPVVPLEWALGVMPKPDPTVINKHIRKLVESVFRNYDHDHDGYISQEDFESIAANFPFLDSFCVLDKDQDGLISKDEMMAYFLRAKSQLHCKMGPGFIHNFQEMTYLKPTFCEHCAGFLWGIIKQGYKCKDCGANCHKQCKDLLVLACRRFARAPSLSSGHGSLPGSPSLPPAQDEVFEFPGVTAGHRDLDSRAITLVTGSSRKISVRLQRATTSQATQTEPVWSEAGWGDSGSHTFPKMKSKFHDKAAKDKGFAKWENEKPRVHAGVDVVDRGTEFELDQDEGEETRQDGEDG
The experiment in a line: Binding affinity for RasGRP, guanine nucleotide exchange factor.

Experiment [3] has as its target Protein kinase C alpha type (Homo sapiens, UniProt P17252). As to the kind of experiment: Binding affinity for PKC alpha (C1b domain). The method, boiled down: (§1)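 Competition of [3H]PDBu (3.0 nM) binding to partially purified PKCα or bacterially expressed MBP/RasGRP3 fusion (human RasGRP3, amylose-bead purified). Buffer: 50 mM Tris-Cl pH 7.4, 2 mg/mL γ-globulins, 0.1 mM Ca2+, 0.1 mg/mL phosphatidylserine. Incubation was 5 min at 37 °C for PKCα and 5 min at 18 °C for RasGRP3. Nonspecific binding was set with 30 μM PDBu. Bound and free were separated by PEG precipitation and counted.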

Experiment [4] concerns the target T1, Ras guanyl-releasing protein 3. The experiment in a line: Binding affinity for RasGPR3, guanine nucleotide exchange factor. The method, boiled down:
as §1

Turning to `C=C(C)[C@]12C[C@@H](C)[C@@]34O[C@](/C=C/C=CCCCCCCCCC)(O[C@@H]1[C@@H]3[C@@H]1O[C@]1(CO)[C@@H](O)[C@]1(O)C(=O)C(C)=C[C@H]14)O2`, in experiment [1], the “Log 1/GI50” value was found to be 4.7.

Turning to `C=C(C)[C@@]12OC3(c4ccccc4)O[C@@H]1[C@@H]1[C@@H]4O[C@]4(CO)[C@@H](O)[C@]4(O)C(=O)C(C)=C[C@H]4[C@@]1(O3)[C@H](C)[C@H]2OC(=O)/C=C/C=C/c1ccccc1`, the “Log 1/GI50” value in experiment [1] turned out to be 5.8.

As for `CC1=CC[C@H](C)C(C)(C)[C@@H]1/C=C/C(C)=C\CC[C@@]1(CO)[C@H](CCCO)/C(=C(/C)C=O)CC[C@]1(C)O`, the Ki was 15.5 nM in experiment [2] and 75.6 nM in experiment [3]. Also, the “Log 1/GI50” value in experiment [1] is reported as 4.6.

`CCCCC(=O)O[C@@H]1[C@@H](C)[C@@]2(O)[C@@H](C=C(CO)C[C@]3(O)C(=O)C(C)=C[C@@H]23)[C@@H]2C(C)(C)[C@]12OC(=O)CCC`: the “Log 1/GI50” value in experiment [1] turned out to be 4.

`C=C(/C=C/C=C(/CCC=C(C)C)COC(C)=O)[C@@H]1CC[C@]2([C@H](CCCO)/C(=C(/C)C=O)CC[C@]2(C)O)[C@@H]1O`: the Ki in experiment [4] was determined as 41.7 nM; in experiment [3] it was 83.6 nM. For the same compound, the “Log 1/GI50” value in experiment [1] was determined as 4.4.

For the compound `C=C(C)[C@@]12C[C@@H](COC(=O)c3ccccc3)[C@@]34OC5(O[C@@H]1[C@@H]3[C@@H]1O[C@]1(CO)[C@@H](O)[C@@]1(O)[C@H]4[C@H]([C@H](C)[C@@H]1OC(=O)c1ccccc1)[C@H](C)CCCCCC[C@H]5O)O2` [GNIDIMACRIN], in experiment [1], the “Log 1/GI50” value is 4.

In the case of `CC(=O)O[C@@]12C[C@@H](C)[C@@]3(O)[C@@H](C=C(CO)C[C@]4(O)C(=O)C(C)=C[C@@H]34)[C@@H]1C2(C)C` [PROSTRATIN], in experiment [1], the “Log 1/GI50” value is listed as 3.

On to `CC1=C[C@H]2[C@@]3(O)[C@H](C)[C@@H](O)[C@]4(O)[C@H]([C@@H]3C=C(CO)C[C@]2(O)C1=O)C4(C)C` [PHORBOL], for which the “Log 1/GI50” value in experiment [1] was 4.3.

A word on the Ki: it is the equilibrium dissociation constant of an inhibitor or competing ligand from its target.
